Compound activity (PubChem)
Cneo AK release – Cryptococcus neoformans cell lysis inducers, primary screen, AK release luminescence, single concentration | C. neoformans lysis, adenylate kinase release luminescence, 4 h; normalised: neutral wells 0, clomiphene wells 100 | lysis activity, % at 15 µM | 360,000 tested, 0.2% active | AID 651654, 2012;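 active means mean lysis activity across replicates of at least 80%, whatever share of replicates individually reach that level; inactive means mean lysis activity below 80%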
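Material – Cryptococcus neoformans yeast cells · Quantity – 5 × 10^6 yeast cells/mL · Buffer or medium – YPD medium · Compound – single dose · Timing – 4 h static compound exposure, 37 °C, read 1 h post-reagent · Signal – adenylate kinase release luminescence · Read-out basis – lysis from increased AK signal · Benchmarks – Clomiphene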
C2C12 statin – suppressors of statin myotoxicity in C2C12 myotubes, primary screen, cell-based, single point, plate reader. AID 602340, 2012. 330,000 tested, 0.78% active. rescue of ATP level, % at 7.49 µM. C2C12 myotubes + simvastatin, ATP luminescence, 48 h; scaled: DMSO 0, geranylgeraniol control 100;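 active means mean ATP rescue above about 67%, or every replicate alone reaching that limit, limit read from the data, passing the limit was not always enough; inconclusive means no clear call, values can overlap the other calls; inactive means mean under the limit and some replicate under it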;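 further: myotubes were challenged with 10 µM simvastatin during compound exposure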
Xi reactivation – activators of inactive X chromosome reactivation, primary screen, imaging, XiGFP fibroblasts, GFP high-content imaging, set 2. XiGFP mouse fibroblasts, % GFP-positive cells imaging, 3 d; cells co-treated with 5-aza-dC sensitizer; scaled so ellipticine positive control = 100%. 360,000 tested, 0.055% active. activation, % at 7.58 µM;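 active means mean normalized replicate activation at least 10% and every replicate at or above 10%; inconclusive means only one of the two criteria met; inactive means mean below 10% and not all replicates reach 10%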;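 further: 0% = median of on-plate neutral control wells and 100% = ellipticine 6 µM median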
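System: 68-5-11 XiGFP fibroblast line; Timing: 3 days compound exposure; Compound dosing: one concentration, pinned; Benchmarks: positive control ellipticine, 6 µM final; Buffer or medium: DMEM containing 5-aza-dC.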
DENV2 CPE rescue – inhibitors of DENV2 cytopathic effect, primary screen, cell-based, plate reader, single concentration | CPE inhibition, % at 9.99 µM | 350,000 tested, 1.7% active | AID 651640, 2012 | DENV2-infected cells, cytopathic effect rescue; in the data active means CPE inhibition above about 20%, passing the limit was not always enough; inconclusive means no clear call, values can overlap the other calls; tested in BHK-21 cells;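 further: 0% = median of neutral control wells and 100% = median of positive control wells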
Active calls of the source: *; ? = inconclusive; nt = no result given; ! = not active in a repeat. A selection: hits, their analogues and other compounds. The true share with any hit is near 2.1%.

SMILES	Cneo AK release	C2C12 statin	Xi reactivation	DENV2 CPE rescue
CCC(=O)N1[C@@H](C#N)[C@H](c2ccccc2-c2ccccc2)[C@@H]1CO	nt	nt	0.0	46.8*
CCOC(=O)c1c(NC(=O)CSc2nnc(C)s2)sc2c1CCC(C)C2 (stereo not given)	1.4	98.1*	nt	nt
COc1ccc2c3c(n(C)c2c1)[C@@H](CO)N(S(C)(=O)=O)CC31CN(C(=O)c2ccccn2)C1	nt	nt	0.1	34.1*
C[C@@H]1CCCCO[C@H](CN(C)C(=O)Nc2ccc3c(c2)OCO3)[C@@H](C)CN([C@H](C)CO)C(=O)c2cc(NC(=O)c3ccccc3)ccc2O1	-0.9	nt	0.2	5.4
Cc1cccc(NC(=O)CCCN2C(=O)c3ccccc3C2=O)n1	1.4	nt	nt	nt
O=C(C1CCCCC1)N1CC2(C1)[C@@H](c1ccccc1)[C@@H](CO)N2Cc1cncnc1	nt	nt	0.2	10.6
O=C(c1ccc2nccnc2c1)N1CCN(c2cccc(C(F)(F)F)c2)CC1	-0.4	-0.7	-0.1	-0.9
COc1cccc(S(=O)(=O)Nc2ccc3c(c2)[C@@H]2C[C@H](CC(=O)O)O[C@H](CO)[C@@H]2O3)c1	nt	nt	0.1	7.7
CC(=O)N(C)C[C@@H]1Oc2ncc(C3=CCCC3)cc2C(=O)N([C@H](C)CO)C[C@H]1C	-0.6	-1.6	0.3	-10.6
C[C@H]1CCCCO[C@H](CN(C)C(=O)Nc2ccc3c(c2)OCO3)[C@@H](C)CN([C@@H](C)CO)C(=O)c2cc(NC(=O)NC3CCCCC3)ccc2O1	35.4	nt	0.0	85.4*
C[C@@H]1CN([C@H](C)CO)C(=O)Cc2cc(NC(=O)CCC(F)(F)F)ccc2O[C@H]1CN(C)Cc1ccccc1	-7.8	18.0	-0.4	13.1
CNC(=O)c1ccc(-c2ccc(OC)cc2)s1	75.0	-9.0	nt	nt
O=C(C[C@H]1C=C[C@H](NC(=O)C2CC2)[C@@H](CO)O1)NC1CCC1	6.6	-14.5	1.3	2.0
C[C@@H]1CCCCO[C@H](CN(C)C(=O)Nc2ccc(C(F)(F)F)cc2)[C@H](C)CN([C@@H](C)CO)C(=O)c2cc(NC(=O)Nc3ccc(C(F)(F)F)cc3)ccc2O1	3.7	nt	0.0	29.6*
COc1ccc2c3c([nH]c2c1)[C@@H](CO)N(C(=O)c1cccnc1)CC31CCN(Cc2ccccc2)CC1	nt	nt	0.6	-25.5
COC(=O)C[C@H]1CC[C@@H]2[C@@H](COc3ccc(NC(=O)Nc4ccccc4C)cc3C(=O)N2C)O1	4.8	0.3	0.1	-2.2
COc1cc(C2CC(=O)Oc3c(C(CCN4CCCC(C)C4)c4ccc(N(C)C)cc4)c(OC)cc(OC)c32)cc(OC)c1OC (stereo not given)	1.4	11.8	0.1	51.5*
COc1ccc(OC)c(NC(=O)NNS(=O)(=O)c2ccc(C)cc2C)c1	1.8	nt	0.3	23.4*
CO[C@H]1CN(C)C(=O)c2cc(NS(=O)(=O)CC(F)(F)F)ccc2OC[C@H](C)N(Cc2cccnc2)C[C@@H]1C	102.9*	-1.9	0.2	37.1*
Cn1cnc(S(=O)(=O)N[C@@H]2CC[C@H](CC(=O)N3CCN(c4ccccc4)CC3)O[C@H]2CO)c1	0.6	-15.4	0.1	1.9
CCO[C@H]1OC(C(=O)N2CCOCC2)=C[C@@H](c2cn(C(C)=O)c3ccccc23)[C@@H]1CCCO	5.9	-8.6	-0.2	27.5*!
CCCNC(=O)N1[C@H](CO)[C@H](c2ccccc2)C12CN(C(=O)C1CCCCC1)C2	nt	nt	0.0	13.5
C[C@@H](NC(=O)C[C@@H]1C[C@@H]2c3cc(NC(=O)c4ccc5c(c4)OCO5)ccc3O[C@@H]2[C@H](CO)O1)c1ccccc1	-18.0	1.1	0.0	4.9
COc1ccc2c3c([nH]c2c1)[C@H](CO)N(C(=O)Nc1cccc(F)c1)CC31CN(S(=O)(=O)c2ccccc2)C1	nt	nt	0.3	79.2*
COc1cc(/C=C/C(=O)OCC(=O)NC(=O)NC(C)C)cc(OC)c1OC	1.8	4.6	0.0	4.8
SMILES	Cneo AK release	C2C12 statin	Xi reactivation	DENV2 CPE rescue
CS(=O)(=O)N(CCc1ccccc1)CC(N)=O	0.9	102.5*	nt	nt
C[C@@H]1CN([C@H](C)CO)C(=O)c2cc(-c3cccnc3)cnc2O[C@H]1CN(C)C(=O)c1cccc(F)c1	-0.9	1.4	-0.3	-7.0
O=C(C1CCCC1)N1C[C@H]2[C@@H](c3ccccc31)[C@@H](CO)N2C(=O)c1ccccc1	-2.2	-9.7	0.0	50.8*
C[C@H]1CCCCO[C@H](CN(C)C(=O)Nc2ccc(C(F)(F)F)cc2)[C@@H](C)CN([C@@H](C)CO)C(=O)c2cc(NC(=O)c3ccccc3)ccc2O1	0.0	-33.2	0.1	3.1
NC(=O)C1(c2ccccc2)OC1c1ccccc1 (stereo not given)	1.2	13.8	0.5	41.4*
Cc1noc(C)c1NC(=O)Nc1ccc2c(c1)C(=O)N(C)[C@H]1CC[C@H](CC(=O)N[C@H]3CCN(Cc4ccccc4)C3)O[C@H]1CO2	86.4*	-8.9	0.0	0.1
CC(C)(C)CN1C(=O)C(=O)NC[C@@H]1CCCCN	2.5	-1.0	0.0	136.0*
C[C@H]1CCCCO[C@@H](CN(C)C(=O)Nc2ccccc2)[C@@H](C)CN([C@@H](C)CO)C(=O)c2cc(NC(=O)Nc3ccc4c(c3)OCO4)ccc2O1	-3.0	3.2	0.4	2.0
COCC(=O)N(C)C[C@H]1N[C@@](Cc2ccccc2)(C(=O)OC)[C@H]2C(=O)N(C)C(=O)[C@@H]12	-2.0	6.9	-0.1	0.1
COc1ccc(CCNC(=O)c2c(C)nn(CC(C)C)c2Cl)cc1OC	-2.0	nt	0.6	95.3*
C[C@H]1CN([C@@H](C)CO)C(=O)c2cccc(NC(=O)Nc3ccc(C(F)(F)F)cc3)c2O[C@@H]1CN(C)S(=O)(=O)c1ccc(Cl)cc1	-1.6	112.6*!	0.0	?
COc1ccccc1CNC(=O)C[C@@H]1C[C@H]2c3cc(N(C)C)ccc3O[C@H]2[C@@H](CO)O1	9.0	-4.3	0.4	47.1*
O=C(C[C@H]1CC[C@@H]2[C@H](COC[C@@H](O)CN2C(=O)c2ccccc2)O1)Nc1ccccc1	-1.3	0.0	0.1	7.8
Cc1sc2nc(CN3CCN(S(=O)(=O)c4cccc5nonc45)CC3)[nH]c(=O)c2c1C	1.1	93.0*	nt	nt
C[C@@H]1CCCCO[C@H](CN(C)S(=O)(=O)c2cccs2)[C@@H](C)CN([C@H](C)CO)C(=O)c2cc(NC(=O)CCCCCC(=O)Nc3ccccc3N)ccc2O1	nt	nt	0.2	23.9*
COC(=O)C1=COC(OC2OC(CO)C(O)C(O)C2O)C2C(C)CC(=O)C12 (stereo not given)	-1.5	2.0	nt	-6.3
O=C(Nc1nnc(-c2cccs2)o1)c1ccco1	-0.6	69.5*	0.1	-3.4
COC(=O)C[C@@H]1CC[C@@H]2[C@@H](COc3ccc(NS(=O)(=O)c4cccc(F)c4)cc3C(=O)N2C)O1	-6.9	-10.3	0.3	-6.0
